Data set [1] relates to plexiform neurofibromas. The conditions noted are these: 4 of 83 patients; phase 2 trial; cited from earlier work.
For data set [2], the system named is DhhCre;Nf1fl/fl model of neurofibromatosis type 1–related neurofibromas. As to conditions: cited from earlier work.
The format of data set [3] is in vivo.
Data set [4] in a line: Plasma pharmacokinetics of selumetinib in patients during cycle 1. The format is in vivo, human. In a few lines: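 Pediatric patients who consented received oral test compound capsules every 12 h, continuously in 28-day cycles, at 20, 25 or 30 mg per square meter (nomogram by body-surface area). Plasma was sampled in cycle 1 on day 1 before dosing and 0.5, 1, 2, 3, 5, 8, 10–12, 24 and 30–36 h after, and on day 27 before dosing. Parent and N-desmethyl metabolite were assayed; noncompartmental PK analysis.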

The test system of data set [5] is neurofibromatosis type 1–related plexiform neurofibromas. In words: Response evaluation by volumetric MRI analysis of plexiform neurofibroma volume. The format is in vivo, human.
In data set [6] the test system is plexiform neurofibroma–related complications. Kind of data set: Anecdotal report of amelioration of complications of plexiform neurofibroma. The format is in vivo, human.
For data set [7] the following is noted: children with low-grade gliomas; cited from earlier work.
The test system of data set [8] is phosphorylated extracellular signal-regulated kinase (ERK). Kind of data set: Pharmacodynamics in mouse tumor samples. As to conditions: in vivo.
The mark [9] stands for this setting: 20-mg group, 7 patients with condition at baseline.
Where [10] appears, read: 25-mg group, 3 patients with condition at baseline.
Setting [11] is: 30-mg group, 3 patients with condition at baseline.

Where two headings read alike, the source gives them in different places.

Turning to pegylated interferon alfa-2b, the “Patients with tumor volume decrease from baseline of at least 20%” value in data set [1] is 5%.

For `O=C(NOC[C@H](O)CO)c1ccc(F)c(F)c1Nc1ccc(I)cc1F` [PD0325901], in data set [2], the “Effect on neurofibroma volume” value is “tumor shrinkage in the majority of mice”.

Take `Cn1cnc2c(F)c(Nc3ccc(Br)cc3Cl)c(C(=O)NOCCO)cc21` [selumetinib]: the “Tolerability of 30 mg per square meter relative to maximum tolerated dose” value in data set [3] (30 mg per square meter twice daily) is given as “exceeded the maximum tolerated dose”. The Maximum tolerated dose in data set [3] (children, oral, every 12 hours, continuous dosing in 28-day cycles, approximately 60% of the recommended adult dose) amounted to 25 mg per square meter. Besides, in data set [3] (human, in vivo), the “Dose-limiting toxic effect: cellulitis” value is listed as “Grade 3 (2 patients)”, the “Dose-limiting toxic effect: decreased left ventricular ejection fraction” value is recorded as “Grade 3 (1 patient)”, the “Dose-limiting toxic effect: rash” value is “Grade 3 (1 patient)” and the “Dose-limiting toxic effect: urticaria” value is on record as “Grade 3 (1 patient)”. Besides, in data set [3] (human, in vivo), the “Dose-limiting toxic effects in later cycles: cellulitis” value amounted to 1 patient, the “Dose-limiting toxic effects in later cycles: creatine kinase elevation” value was 4 patients, the “Dose-limiting toxic effects in later cycles: oral mucositis” value turned out to be 3 patients and the “Left ventricular ejection fraction after decrease” value was 50%. In addition, in data set [3] (human, in vivo), the Serial ophthalmologic examinations entry is listed as “no abnormalities, with the exception of a grade 1 asymptomatic cataract at cycle 16 in 1 patient”; the “Severity of most selumetinib-related adverse events” value was “mild (grade 1)”; the “Treatment stopped because of dose-limiting toxic effects” value is listed as 1. In addition, in data set [3] (in vivo), the “Effect on height or weight” value was “No measurable effect” and the “Reversibility of dose-limiting toxic effects” value is listed as “reversible”. In addition, the “Drug exposure with increasing dose” value in data set [4] (20 to 30 mg per square meter) is “less than dose-proportional”. Further, the “Selumetinib plasma concentrations versus N-desmethyl metabolite” value in data set [4] (plasma) is “exceeded those of the N-desmethyl metabolite at all time points”. Further, the Absorption entry in data set [4] (plasma, cycle 1, 18 patients) is given as “absorbed rapidly”. Also, the “Partial response, documented progressive disease at enrollment” value in data set [5] (5 of 9 patients) was determined as 56%. Moreover, in data set [5] (6 of 7 patients), the “Partial response, no previous volumetric data available at enrollment” value was found to be 86%. In addition, the “Median time free of progression” value in data set [5] (9 patients with confirmed tumor growth before enrollment, range, 23 to 46) turned out to be 26 cycles. The Confirmed partial response in data set [5] (17 of the 24 patients, tumor volume decrease from baseline ≥20%) is 71%. Moreover, in data set [5] (20-mg group (N = 12)), the “Median best response (range)” value is reported as −31 (−6 to −47) % volume change from baseline and the “Median time to best response (range)” value is 22 (5 to 42) mo. The Partial response in data set [5] (20-mg group (N = 12), tumor volume decrease from baseline ≥20% for at least 4 weeks) is 9 (75) no. (%). Further, in data set [5] (20-mg group, of 4 patients), the “No. with response, insufficient information on progression status at entry” value (from here on “No. with response … at entry”) is reported as 3; the “No. with response, nonprogressive disease at trial entry” value is listed as 4; the “No. with response, progressive disease at trial entry” value is 2. In data set [5] (25-mg group (N = 6)), the “Median best response (range)” value is listed as −34 (−16 to −44) % volume change from baseline and the “Median time to best response (range)” value is 18 (9 to 22) mo. Further, the Partial response in data set [5] (25-mg group (N = 6), tumor volume decrease ≥20%) is on record as 5 (83) no. (%). For the same molecule, the “No. with response … at entry” value in data set [5] (25-mg group, of 2 patients) is listed as 2. Besides, the “No. with response, progressive disease at trial entry” value in data set [5] (25-mg group, of 4 patients) stood at 3. Further, in data set [5] (30-mg group (N = 6)), the “Median best response (range)” value is on record as −19 (−13 to −34) % volume change from baseline and the “Median time to best response (range)” value is 8 (5 to 24) mo. Further, the Partial response in data set [5] (30-mg group (N = 6), tumor volume decrease ≥20%) was 3 (50) no. (%). Also, in data set [5] (30-mg group, of 1 patient), the “No. with response … at entry” value is 1 and the “No. with response, progressive disease at trial entry” value was determined as 0. Besides, the “No. with response, nonprogressive disease at trial entry” value in data set [5] (30-mg group, of 4 patients) amounted to 2. Further, the “Tumor volume reduction since reinitiation at a reduced dose” value in data set [5] (Patient 7 (30-mg group)) is 25%. Besides, the “Increase in plexiform neurofibroma volume from baseline after drug interruption” value in data set [5] (Patient 7 (30-mg group), when selumetinib was restarted) is given as 9.6%. In addition, in data set [5] (all 24 patients), the “Median change from baseline in plexiform neurofibroma volume (best response)” value is −31% and the “Range of change from baseline in plexiform neurofibroma volume (best response)” value was −5.8 to −47%. The “Median time to maximum response” value in data set [5] (all patients, range, 5 to 42) was 20 cycles. In addition, in data set [5] (in vivo), the “Partial response, tumors assessed as stable at enrollment” value is on record as 2 of 2 and the “Patients with partial response who maintain their response status to date” value is 15 of the 17. The “Median duration of partial response” value in data set [5] (range, 6 to 42) turned out to be 23 cycles. Moreover, the “Disease progression (tumor volume increase from baseline of ≥20%)” value in data set [5] (to date) was “No patients have had disease progression”. Also, the “Motor dysfunction: no. of patients with improvement” value (“Motor dysfunction: no. of patients” for short) in data set [6] (20-mg group, 3 patients with condition at baseline) is given as 2. Further, in data set [6] (setting [9]), the “Disfigurement: no. of patients with improvement” value (“Disfigurement: no. of patients” for short) amounted to 2 and the “Pain: no. of patients with improvement” value turned out to be 4. Besides, in data set [6] (setting [10]), the “Motor dysfunction: no. of patients” value is 3 and the “Pain: no. of patients with improvement” value is on record as 3. In data set [6] (25-mg group, 6 patients with condition at baseline), the “Disfigurement: no. of patients” value came out at 3. In addition, in data set [6] (setting [11]), the “Motor dysfunction: no. of patients” value came out at 0 and the “Pain: no. of patients with improvement” value worked out at 1. The “Disfigurement: no. of patients” value in data set [6] (30-mg group, 5 patients with condition at baseline) stood at 0. The Maximum tolerated dose in data set [7] was 25 mg per square meter. Moreover, the “Phosphorylated ERK in mouse tumor samples” value in data set [8] is on record as “transient decrease”.

The values are drawn from paper PMC5508592 (The New England journal of medicine, 2016).
